According to ChEMBL document CHEMBL4257556, “Novel 1,3,4-thiadiazole-chalcone hybrids containing catechol moiety: synthesis, antioxidant activity, cytotoxicity and DNA interaction studies” (Medchemcomm, 2018):

Experiments:
[1] = Antioxidant activity assessed as DPPH free radical scavenging activity after 30 mins; format: functional
Summary of the method: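 DPPH (0.05 mM in methanol) mixed with equal volume of compound (DMSO solution diluted in methanol), kept in dark at room temperature 30 min; absorbance at 517 nm, methanol control, ascorbic acid positive control. IC50 = concentration giving 50% of maximum scavenging; mean ± SD of independent triplicate experiments.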

HeLa = assay: Cytotoxicity against human HeLa cells assessed as decrease in cell survival after 72 hrs by MTT assay; format: functional, cell-based
Summary of the method: (§1)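 HeLa (2000/well), A549 and MRC-5 (5000/well) seeded 20 h before treatment; HL-60 (7000/well) 2 h before. Five concentrations (6.25–100 μM or 3.125–50 μM) from 5 mM DMSO stocks, final DMSO ≤1%, 72 h; survival by MTT. Cisplatin positive control; three independent experiments in triplicate.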

HL-60 = assay: Cytotoxicity against human HL60 cells assessed as decrease in cell survival after 72 hrs by MTT assay; format: functional, cell-based; settings: HL-60, 72 h; summary of the method: as §1
A549 = assay: Cytotoxicity against human A549 cells assessed as decrease in cell survival after 72 hrs by MTT assay; format: functional, cell-based; settings: A549, 72 h; summary of the method: as §1
MRC5 = assay: Cytotoxicity against human MRC5 cells assessed as decrease in cell survival after 72 hrs by MTT assay; format: cell-based; settings: MRC5, 72 h; summary of the method: as §1

| Compound | IC50 [1] | IC50 (HeLa) | IC50 (HL-60) | IC50 (A549) | IC50 (MRC5) |
| --- | --- | --- | --- | --- | --- |
| COc1ccccc1C(=O)C=Cc1ccc(C(=O)Nc2nnc(-c3ccc(O)c(O)c3)s2)cc1 | 9.76 µM | 10.2 µM | 12 µM | 50.2 µM | 48 µM |
| Cc1ccc(C(=O)/C=C/c2ccc(C(=O)Nc3nnc(-c4ccc(O)c(O)c4)s3)cc2)cc1 | 11.8 µM | 11.2 µM | 8.44 µM | 26.4 µM | 33.7 µM |
| O=C(/C=C/c1ccc(C(=O)Nc2nnc(-c3ccc(O)c(O)c3)s2)cc1)c1ccc(Br)cc1 | 18 µM | 40.2 µM | 9.74 µM | 87.7 µM | 38.2 µM |
| COc1ccc(C(=O)/C=C/c2ccc(C(=O)Nc3nnc(-c4ccc(O)c(O)c4)s3)cc2)cc1 | 17.9 µM | 57.6 µM | 16.4 µM | 89.1 µM | 81.3 µM |
| O=C1O[C@H]([C@@H](O)CO)C(O)=C1O [ASCORBIC ACID] | 20.2 µM | – | – | – | – |

Second part, led by results:

| IC50 [1] | Compound | IC50 (HeLa) | IC50 (HL-60) | IC50 (A549) | IC50 (MRC5) |
| --- | --- | --- | --- | --- | --- |
| 14 µM | O=C(/C=C/c1ccc(C(=O)Nc2nnc(-c3ccc(O)c(O)c3)s2)cc1)c1ccc([N+](=O)[O-])cc1 | 54.8 µM | 11.2 µM | 128 µM | 39.4 µM |
| 13.9 µM | O=C(Nc1nnc(-c2ccc(O)c(O)c2)s1)c1ccc(C=CC(=O)c2ccccc2F)cc1 | 11.1 µM | 8.88 µM | 46.9 µM | 39.6 µM |
| 11.7 µM | Cc1ccccc1C(=O)C=Cc1ccc(C(=O)Nc2nnc(-c3ccc(O)c(O)c3)s2)cc1 | 9.12 µM | 7.62 µM | 21.8 µM | 18.6 µM |
| 13.5 µM | O=C(Nc1nnc(-c2ccc(O)c(O)c2)s1)c1ccc(/C=C/C(=O)c2cccc3cc4ccccc4cc23)cc1 | 11 µM | 6.92 µM | 23.2 µM | 21.2 µM |
| 17.8 µM | O=C(/C=C/c1ccc(C(=O)Nc2nnc(-c3ccc(O)c(O)c3)s2)cc1)c1ccc(F)cc1 | 17.8 µM | 10.6 µM | 89.3 µM | 45.8 µM |
